The source made the active and inactive calls. The rule behind the calls is not given here.
Experiments:
Brain [1] = test: Drug uptake in ddY mouse brain at 11.1 kBq, iv after 5 min by gamma counting; type: ADME, organism-based; conditions: in vivo
Method in brief: (§1)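 Male ddY mice (6 weeks, 30–35 g) received about 11.1 kBq [125I]tracer in 0.1 mL i.v. via tail vein. Killed at set times, organs dissected and weighed, radioactivity gamma counted. Reported as % injected dose/g tissue, mean ± SD, n = 5–6.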

Brain [2] = test: Drug uptake in ddY mouse brain at 11.1 kBq, iv after 0.5 min by gamma counting; type: ADME, organism-based; conditions: in vivo; method in brief: as §1
Pancreas = test: Drug uptake in ddY mouse pancreas at 11.1 kBq, iv after 180 min by gamma counting; type: ADME, organism-based; conditions: in vivo, 3 h
Method in brief: (§2)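 Male ddY mice (6 weeks, 30–35 g) were given about 11.1 kBq of [125I]tracer in 0.1 mL i.v. via the tail vein. At each time point the animals were killed and organs dissected, weighed and gamma-counted. Uptake is expressed as % injected dose per gram of tissue, mean ± SD, n = 5–6.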

Kidney [3] = test: Drug uptake in ddY mouse kidney at 11.1 kBq, iv after 0.5 min by gamma counting; type: ADME, organism-based; conditions: in vivo; method in brief: as §1
Spleen = test: Drug uptake in ddY mouse spleen at 11.1 kBq, iv after 60 min by gamma counting; type: ADME, organism-based; conditions: in vivo, 1 h; method in brief: as §2
Kidney [4] = test: Drug uptake in ddY mouse kidney at 11.1 kBq, iv after 180 min by gamma counting; type: ADME, organism-based; conditions: in vivo, 3 h; method in brief: as §2
[5] = molecular target: T1, Sodium- and chloride-dependent glycine transporter 1 (Rattus norvegicus) (UniProt P28572); test: Binding affinity to GlyT1 in rat brain cerebellar gray matter at 0.03 to 0.04 nM preincubated for 20 mins in binding buffer before compound addition measured after 30 mins by autoradiography relative to control; type: tissue-based; conditions: tested as the 125I-labelled form
T1 sequence (whole entry): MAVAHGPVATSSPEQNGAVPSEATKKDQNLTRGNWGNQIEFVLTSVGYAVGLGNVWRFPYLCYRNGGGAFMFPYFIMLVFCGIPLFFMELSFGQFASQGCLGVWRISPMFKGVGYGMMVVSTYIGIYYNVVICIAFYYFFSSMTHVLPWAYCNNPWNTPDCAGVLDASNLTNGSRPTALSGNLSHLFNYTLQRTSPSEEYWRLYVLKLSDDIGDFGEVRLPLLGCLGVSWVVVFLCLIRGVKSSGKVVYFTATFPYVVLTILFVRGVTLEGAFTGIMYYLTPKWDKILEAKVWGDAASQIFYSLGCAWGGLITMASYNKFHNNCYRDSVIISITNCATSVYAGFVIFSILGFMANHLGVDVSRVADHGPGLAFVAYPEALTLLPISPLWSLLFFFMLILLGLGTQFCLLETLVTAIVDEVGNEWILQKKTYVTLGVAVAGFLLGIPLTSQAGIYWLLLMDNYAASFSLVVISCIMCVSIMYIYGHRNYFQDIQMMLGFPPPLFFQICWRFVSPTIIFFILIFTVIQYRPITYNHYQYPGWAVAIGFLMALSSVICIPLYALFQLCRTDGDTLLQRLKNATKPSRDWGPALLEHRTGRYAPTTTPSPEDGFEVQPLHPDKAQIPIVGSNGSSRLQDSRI

[6] = molecular target: T1, Sodium- and chloride-dependent glycine transporter 1 (Rattus norvegicus); test: Binding affinity to GlyT1 in rat brain striatum at 0.03 to 0.04 nM preincubated for 20 mins in binding buffer before compound addition measured after 30 mins by autoradiography in presence of 0.01 mM GlyT1 inhibitor SSR504734 relative to control; type: tissue-based; conditions: tested as the 125I-labelled form
[7] = molecular target: T1, Sodium- and chloride-dependent glycine transporter 1 (Rattus norvegicus); test: Binding affinity to GlyT1 in rat brain thalamus at 0.03 to 0.04 nM preincubated for 20 mins in binding buffer before compound addition measured after 30 mins by autoradiography in presence of 0.01 mM GlyT2 inhibitor ORG25543 relative to control; type: tissue-based; conditions: tested as the 125I-labelled form
[8] = molecular target: T1, Sodium- and chloride-dependent glycine transporter 1 (Rattus norvegicus); test: Binding affinity to GlyT1 in rat brain midbrain at 0.03 to 0.04 nM preincubated for 20 mins in binding buffer before compound addition measured after 30 mins by autoradiography relative to control; type: tissue-based; conditions: tested as the 125I-labelled form
[9] = molecular target: T1, Sodium- and chloride-dependent glycine transporter 1 (Rattus norvegicus); test: Binding affinity to GlyT1 in rat brain hippocampus at 0.03 to 0.04 nM preincubated for 20 mins in binding buffer before compound addition measured after 30 mins by autoradiography in presence of 10 mM GlyT1 substrate glycine relative to control; type: tissue-based; conditions: tested as the 125I-labelled form
Method in brief: (§3)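 Rat brain sagittal sections (20 µm) preincubated 20 min at 25 °C in Tris-HCl buffer pH 7.5 (NaCl, KCl, MgCl2, CaCl2), then 30 min at 25 °C with [125I] tracer (100 kBq, 0.03–0.04 nM) plus competitor (10 µM; glycine 1 or 10 mM). Cold washes, imaging plate 3 days, ROI PSL minus background per mm². % control from ≥triplicate slices, three rats.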

[10] = molecular target: T1, Sodium- and chloride-dependent glycine transporter 1 (Rattus norvegicus); test: Binding affinity to GlyT1 in rat brain midbrain at 0.03 to 0.04 nM preincubated for 20 mins in binding buffer before compound addition measured after 30 mins by autoradiography in presence of 1 mM GlyT1 substrate glycine relative to control; type: tissue-based; conditions: tested as the 125I-labelled form
[11] = molecular target: T1, Sodium- and chloride-dependent glycine transporter 1 (Rattus norvegicus); test: Binding affinity to GlyT1 in rat brain cerebral cortex at 0.03 to 0.04 nM preincubated for 20 mins in binding buffer before compound addition measured after 30 mins by autoradiography in presence of 1 mM GlyT1 substrate glycine relative to control; type: tissue-based; conditions: tested as the 125I-labelled form; method in brief: as §3
[12] = molecular target: T1, Sodium- and chloride-dependent glycine transporter 1 (Rattus norvegicus); test: Binding affinity to GlyT1 in rat brain hippocampus at 0.03 to 0.04 nM preincubated for 20 mins in binding buffer before compound addition measured after 30 mins by autoradiography in presence of GlyT1 inhibitor N-Me-SSR504734 relative to control; type: tissue-based; conditions: tested as the 125I-labelled form; method in brief: as §3
[13] = molecular target: T1, Sodium- and chloride-dependent glycine transporter 1 (Rattus norvegicus); test: Binding affinity to GlyT1 in rat brain corpus callosum at 0.03 to 0.04 nM preincubated for 20 mins in binding buffer before compound addition measured after 30 mins by autoradiography in presence of 0.01 mM GlyT1 inhibitor ALX5407 relative to control; type: tissue-based; conditions: tested as the 125I-labelled form; method in brief: as §3
Mus musculus [14] = test: In vivo binding affinity to GlyT1 in ddY mouse brain cerebral cortex at 200 kBq, iv after 60 mins by autoradiography relative to control; type: functional, organism-based; conditions: tested as the 125I-labelled form
Method in brief: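 Ex vivo autoradiography in mice given 200 kBq [125I]tracer i.v. and killed at 60 min. Brains were removed, frozen on dry ice and cut into 20 µm sagittal cryosections, which were exposed to an imaging plate for 7 days. Regional signal was quantified as PSL/mm² (n = 5) and compared to control by Kruskal–Wallis with Dunn's post-test.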

[15] = molecular target: T1, Sodium- and chloride-dependent glycine transporter 1 (Rattus norvegicus); test: Binding affinity to GlyT1 in rat brain thalamus at 0.03 to 0.04 nM preincubated for 20 mins in binding buffer before compound addition measured after 30 mins by autoradiography in presence of 0.01 mM NMDA receptor glycine site antagonist L-701,324 relative to control; type: tissue-based; conditions: tested as the 125I-labelled form
Mus musculus [16] = test: In vivo binding affinity to GlyT1 in ddY mouse brain thalamus at 33.3 kBq, iv after 60 mins in presence of SSR504734 2 mg/kg, iv administered 15 mins prior to compound administration relative to control; type: functional, organism-based; design: dose 2 mg/kg; conditions: tested as the 125I-labelled form
Mus musculus [17] = test: In vivo binding affinity to GlyT1 in ddY mouse brain midbrain at 33.3 kBq, iv after 60 mins in presence of SSR504734 2 mg/kg, iv administered 15 mins prior to compound administration relative to control; type: functional, organism-based; design: dose 2 mg/kg; conditions: tested as the 125I-labelled form
[18] = molecular target: T1, Sodium- and chloride-dependent glycine transporter 1 (Rattus norvegicus); test: Binding affinity to GlyT1 in rat brain striatum at 0.03 to 0.04 nM preincubated for 20 mins in binding buffer before compound addition measured after 30 mins by autoradiography relative to control; type: tissue-based; conditions: tested as the 125I-labelled form

Drug uptake (Brain [1]) [% ID/g]	Drug uptake (Brain [2]) [% ID/g]	Drug uptake (Pancreas) [% ID/g]	Drug uptake (Kidney [3]) [% ID/g]	Drug uptake (Spleen) [% ID/g]	Drug uptake (Kidney [4]) [% ID/g]	Activity [5]	Activity [6] [%]	Activity [7] [%]	Activity [8]	Activity [9] [%]	Activity [10] [%]	Activity [11] [%]	Activity [12] [%]	Activity [13] [%]	Activity [15] [%]	Activity [18]	SMILES	Activity (Mus musculus [14])	Activity (Mus musculus [16])	Activity (Mus musculus [17])
1.33	0.51	4.84	4.05	5.86	6.97												CN1CCCC[C@H]1[C@@H](NC(=O)c1cccc(C(F)(F)F)c1[125I])c1ccccc1			
						inactive	50.2	99.7	Active	71.5	106	89.6	45.8	27.8	87.1	inactive	CN1CCCC[C@H]1[C@@H](NC(=O)c1cccc(C(F)(F)F)c1I)c1ccccc1	inactive	inactive	inactive

Source: ChEMBL document CHEMBL1938298, “Synthesis and characterization of [¹²⁵I]2-iodo N-[(S)-{(S)-1-methylpiperidin-2-yl}(phenyl)methyl]3-trifluoromethyl-benzamide as novel imaging probe for glycine transporter 1” (Bioorg Med Chem, 2011)
